Measured values from different studies.
Protocols differ between the studies behind these lines.
AMY2: Pancreatic alpha-amylase (AMY2, Sus scrofa, UniProt P00690)
IAPP: Islet amyloid polypeptide (IAPP, Homo sapiens, UniProt P10997)
malE: malE (Escherichia coli, UniProt P0AEX9)

| SMILES | target | read-out | action | technique | notes | quantity | result |
| --- | --- | --- | --- | --- | --- | --- | --- |
| CCCc1ccc(O)c(OC)c1 | OR8H1 (Homo sapiens, UniProt Q8NGG4) | cAMP | agonist | luciferase |  | EC50 | > 600 µM |
| FC(F)(F)c1ccc(/C=N/N=C/c2ccc(C(F)(F)F)cc2)cc1 | AMY2 | enzyme activity | inhibitor |  |  | IC50 | 270 µM |
| COc1ccc(-c2cc(=O)c3c(OC)c(OC)c(OC)c(OC)c3o2)cc1OC | IAPP | binding |  | ITC |  | Kd | 2790 nM |
| C[C@H]1O[C@H](O[C@H]2[C@H](O)[C@@H](O)[C@@H](O[C@H]3[C@H](O)[C@@H](O)C(O)O[C@@H]3CO)O[C@@H]2CO)[C@H](O)[C@@H](O)[C@@H]1N[C@H]1C=C(CO)[C@@H](O)[C@H](O)[C@H]1O (stereo partly drawn) | malE | binding |  | ITC |  | Kd | 360 nM |
| CC(=O)Nc1ccc(Nc2nc(-c3sc(N)nc3C)cs2)cc1 | Lysyl oxidase homolog 2 (LOXL2, Homo sapiens, UniProt Q9Y4K0) | enzyme activity | inhibitor | fluorescence | with preincubation | IC50 | 0.95 µM |
| Clc1ccccc1/C=N/N=C/c1ccccc1Cl | AMY2 | enzyme activity | inhibitor |  |  | IC50 | 478 µM |
| COc1ccc(-c2cc(=O)c3c(OC)c(OC)c(OC)cc3o2)cc1OC | IAPP | binding |  | ITC |  | Kd | 3060 nM |
| CC(C)(C)OC(=O)N1CCN(Cc2ccn(Cc3ccc(Cl)cc3)c(=O)c2O)CC1 | Lysine-specific demethylase 4D (KDM4D, Homo sapiens, UniProt Q6B0I6) | enzyme activity | inhibitor |  |  | IC50 | 3.35 µM |
| OC[C@@H](O)[C@@H](O[C@H]1O[C@H](CO)[C@@H](O[C@H]2O[C@H](CO)[C@@H](O[C@H]3O[C@H](CO)[C@@H](O)[C@H](O)[C@H]3O)[C@H](O)[C@H]2O)[C@H](O)[C@H]1O)[C@H](O)[C@@H](O)CO | malE | binding |  | ITC |  | Kd | 4440 nM |
